Beta cell apopt – blocks beta cell apoptosis; 300,000 tested, 0.8% active; protection from apoptosis, % (concentration not given with the values); AID 435005; INS-1E cytokine-induced death, ATP luminescence, 48 h; percent of positive-control rescue, neutral wells zero;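 active means Every replicate reaches about 75%, or at least half do and their mean reaches it too, limit read from the data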;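 further: 0% = cytokine-treated negative control wells and 100% = positive control rescue; higher means more ATP so stronger rescue from cytokine killing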
CSC inhib – cancer stem cell inhibition. AID 2717. 300,000 tested, 1.1% active. inhibition, % at 7.5 µM. cancer stem cell-like cells viability, luminescence; in the data active means inhibition above about 75%; tested in HMLE shEcad cells
SKKanGAS inh – SKKanGAS growth inhibition; AID 1662; 300,000 tested, 1.3% active; S. pyogenes SKKanGAS, kanamycin growth, BacTiter-Glo, 6 h; inhibition, % at 7.5 µM;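 active means mean replicate score, as percent of positive control median, at least 50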;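 further: strain carries kanamycin resistance gene driven by streptokinase promoter and grows in 40 µg/ml kanamycin; loss of luminescence reflects streptokinase promoter inhibition or plain growth inhibition; 0% = median of DMSO wells and 100% = positive control at its reference dose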
T cruzi repl – blocks replication of Trypanosoma cruzi; inhibition, % (no concentration beside the values); T. cruzi beta-gal in NIH3T3, luminescence, 90 h; 300,000 tested, 1.4% active;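 active means mean inhibition across valid replicates above about 55%, limit read from the data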;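 further: signal also drops with host cell toxicity which is not excluded here; 0% = plate median of DMSO wells and 100% = zero luminescence signal; higher percent means less beta-gal luminescence so fewer parasites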
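System: Mouse NIH/3T3 fibroblasts infected with β-gal-expressing T. cruzi Tulahuen C4 | Quantity: NIH/3T3 cells, 5,000 per well | Reagent: 5000 reporter trypomastigotes per well | Dosing: Compound pinned at 50 nL/well, DMSO | Schedule: 3 h host attachment, then at least 90 h co-culture | Detection: GalScreen luminescence, 60 min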
Mdm2 MdmX PPI – inhibitors of human Mdm2/MdmX interaction; inhibition, % at 8 µM; O15151+Q00987; AID 485346; 330,000 tested, 3% active; SaOS-2 split-luciferase Mdm2/MdmX complementation, luminescence;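 active means inhibition of at least 50% at 8 µM in the primary screen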
Target sequence (O15151 whole entry, looked up): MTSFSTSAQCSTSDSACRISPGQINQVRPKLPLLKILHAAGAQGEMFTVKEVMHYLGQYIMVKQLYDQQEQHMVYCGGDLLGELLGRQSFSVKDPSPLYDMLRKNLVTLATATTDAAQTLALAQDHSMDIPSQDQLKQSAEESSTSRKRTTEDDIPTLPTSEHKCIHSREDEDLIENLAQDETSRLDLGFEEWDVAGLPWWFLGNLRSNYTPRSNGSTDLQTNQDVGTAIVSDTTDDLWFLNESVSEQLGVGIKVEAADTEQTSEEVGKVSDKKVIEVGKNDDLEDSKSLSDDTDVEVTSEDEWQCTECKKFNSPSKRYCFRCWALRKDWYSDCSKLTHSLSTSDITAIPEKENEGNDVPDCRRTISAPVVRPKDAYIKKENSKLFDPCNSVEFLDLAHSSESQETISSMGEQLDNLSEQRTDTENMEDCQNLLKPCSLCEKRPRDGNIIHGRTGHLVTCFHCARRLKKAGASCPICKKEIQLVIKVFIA
Target sequence (Q00987 whole entry, looked up): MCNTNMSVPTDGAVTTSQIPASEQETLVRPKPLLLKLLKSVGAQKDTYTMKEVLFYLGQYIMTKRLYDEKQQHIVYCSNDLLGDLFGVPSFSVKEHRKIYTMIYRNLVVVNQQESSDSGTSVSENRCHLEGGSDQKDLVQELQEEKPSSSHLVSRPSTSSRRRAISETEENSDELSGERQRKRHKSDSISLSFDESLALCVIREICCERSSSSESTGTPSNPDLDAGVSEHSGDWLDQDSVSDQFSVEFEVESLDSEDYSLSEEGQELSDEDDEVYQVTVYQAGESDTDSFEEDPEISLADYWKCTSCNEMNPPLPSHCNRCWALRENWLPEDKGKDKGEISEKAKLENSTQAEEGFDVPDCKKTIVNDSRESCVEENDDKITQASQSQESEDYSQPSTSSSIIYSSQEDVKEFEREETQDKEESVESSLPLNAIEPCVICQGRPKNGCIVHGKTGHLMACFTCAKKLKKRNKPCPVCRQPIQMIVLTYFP
Calb FLC – C. albicans growth modulation with fluconazole; C. albicans CaCi-2 (fluconazole-resistant clinical isolate) + fluconazole, Alamar Blue growth, 48 h; growth inhibition, % (test concentration not listed); 300,000 tested, 0.57% active; AID 1979;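 active means growth inhibition above about 58% in most replicates, limit read from the data, passing the limit was not always enough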;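 further: all wells also contain fluconazole at 8 µg/ml as a sub-toxic cotreatment; 0% = median of DMSO wells and 100% = median of geldanamycin control wells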
The depositor's hits bear a star; . = no result shown. An excerpt weighted towards active compounds, which were near 5.7% of everything screened.

SMILES	Beta cell apopt	CSC inhib	SKKanGAS inh	T cruzi repl	Mdm2 MdmX PPI	Calb FLC
COC(=O)C1=C(c2cccc(C#N)c2)C[C@@H]2CC[C@H]1N2C(=O)NC1Cc2ccccc2C1	1.7	84.2*	.	.	-1.9	.
CN(Cc1c[nH]c2ccccc12)C1CCCCC1	102.4*	-14.1	-10.9	82.4*	5.3	-20.3
O=c1nc(/C=C/c2ccc(Cl)cc2Cl)cc(C(F)(F)F)[nH]1	6.2	107.7*	-0.1	14.5	17.9	0.4
CCCCn1c(O)c(C(CC)=Nc2ccc(OCC)cc2)c(=O)[nH]c1=O	2.2	-6.4	55.1*	7.6	4.2	-2.2
CCN(CC)Cc1c[nH]c2ccccc12	0.5	-0.4	.	.	10.9	-6.4
Cc1nc2cc([N+](=O)[O-])ccc2c(=O)n1-c1ccccc1[N+](=O)[O-]	3.6	.	-10.3	59.3*	7.4	6.2
COC(=O)C1=C(c2ccc3ccccc3c2)C[C@@H]2CC[C@H]1N2C(=O)NCc1ccc(C(F)(F)F)cc1	6.6	49.9	.	.	19.3	.
C=CCn1c(O)c(C(CC)=Nc2ccc(N(CC)CC)cc2)c(=O)[nH]c1=O	-3.2	18.3	101.4*	3.8	18.5	-0.4
COc1cccc(CNCCc2ccc(F)cc2)c1	-4.1	2.7	-0.1	43.2	18.5	-9.2
Oc1ccc(/C=N/NP(=S)(c2ccccc2)c2ccccc2)c(O)c1O	1.0	-16.4	1.6	4.2	14.0	104.2*
O=S(=O)(c1ccc(F)cc1)N1CCCCC1c1cccnc1 (stereo unspecified)	1.5	-16.3	0.3	5.8	10.4	5.2
Cc1ccc(-c2nc3ccccc3c(=O)n2-c2ccncc2)cc1	-2.2	-2.7	1.7	5.9	-8.3	-19.8
C=CCn1c(O)c(C(C)=Nc2ccc(N(CC)CC)cc2)c(=O)[nH]c1=O	0.7	44.6	76.2*	6.3	36.0	6.6
O=C(OC1CCN(CCCl)CC1)C(c1ccccc1)c1ccccc1	-5.2	5.0	.	.	23.4	.
COc1ccc(CCNCc2ccc(SC)cc2)cc1	-2.6	10.4	11.7	60.5*	11.3	-2.4
C[C@]12C[C@@H](O)[C@H](O)CC1=CCC1C2CC[C@@]2(C)C1CC[C@@H]2O (stereo partly specified)	1.1	-17.0	.	.	6.3	.
Cc1ccc(-c2cc(-c3ccccc3)cc(-c3ccccc3)[n+]2-c2ccccc2C(=O)O)cc1	31.4	-2.9	-0.1	45.2	27.1	95.9*
c1ccc2c(CN3CCCCCCC3)c[nH]c2c1	103.9*	6.7	-3.0	69.6*	-2.6	-3.7
O=C(c1cc2c(s1)-c1ccccc1OC2)N1CCC2(CC1)OCCO2	.	43.5	-1.5	-13.7	-62.1	100.2*
COC(=O)C1=C(c2ccc(-c3ccccc3)c(F)c2)C[C@@H]2CC[C@H]1N2C(=O)NCCCOC(C)C	-1.8	14.6	.	.	0.5	.
COC(=O)C1=C(c2ccc(OC(F)(F)F)cc2)C[C@@H]2CC[C@H]1N2C(=O)NCc1cc(C)oc1C(F)(F)F	-5.3	14.5	.	.	-13.0	.
CCOC(=O)c1c(NC(=O)C(c2ccccc2)c2ccccc2)sc2c1C1CCN2CC1	52.0	81.5*	22.3	54.8*	44.4	13.3
CCN(CC)CCO	-3.4	-8.4	.	.	14.5	.
CCCCn1c(O)c(C(CC)=Nc2ccc(OC)cc2OC)c(=O)[nH]c1=O	-3.4	34.2	10.0	15.0	-1.8	42.0
CCC(CC)NCc1c[nH]c2ccccc12	54.8	-13.5	-7.3	31.6	14.0	-7.9
SMILES	Beta cell apopt	CSC inhib	SKKanGAS inh	T cruzi repl	Mdm2 MdmX PPI	Calb FLC
CN1C(=O)C(=Cc2ccccc2OS(=O)(=O)c2ccccc2)C(=O)N(C)C1=O	.	-1.6	19.3	-16.3	2.3	-1.3
COC(=O)C1=C(c2cccc(C#N)c2)C[C@@H]2CC[C@H]1N2C(=O)NC1CC1	-4.4	-12.8	.	.	-8.6	.
O=c1c2ccccc2nc(-c2ccc(-c3ccccc3)cc2)n1-c1ccncc1	3.4	-3.1	2.7	83.9*	18.4	27.5
c1ccc2c(CNC3CCCCC3)c[nH]c2c1	115.1*	1.8	-3.6	16.5	-7.1	8.6
COC1=CC2C3Cc4ccc(OC)c(O)c4C2(CCN3C)CC1=O (stereo unspecified)	-5.4	.	.	.	.	.
Oc1ccc(/C=N/NP(=S)(c2ccccc2)c2ccccc2)cc1O	.	35.5	-3.2	-12.0	3.8	37.4
c1ccc2c(CN3CCN(C4CCCCC4)CC3)c[nH]c2c1	5.4	1.7	-2.8	0.9	16.2	1.6
Oc1c(Br)cc(Br)cc1Oc1ccc(Br)cc1Br	9.4	107.8*	106.9*	-9.5	.	87.4*
COC(=O)C1=C(c2ccccc2OCc2ccccc2)C[C@@H]2CC[C@H]1N2C(=O)NCc1ccc([N+](=O)[O-])cc1	-3.9	5.1	.	.	31.3	.
COC(=O)C1=C(c2ccc(OC(F)(F)F)cc2)C[C@@H]2CC[C@H]1N2C(=O)NC1CCCCC1	-0.8	7.8	.	.	21.2	.
Cc1nc2cc([N+](=O)[O-])ccc2c(=O)n1-c1ccc(Br)cc1	-7.0	-5.9	0.6	-5.0	13.8	19.7
CCS(=O)(=O)NC(C)c1nnc2n1-c1ccc(Br)cc1C(c1ccccc1Cl)=NC2 (stereo unspecified)	-0.6	-9.0	0.0	11.1	29.8	-2.0
Oc1ccccc1/C=N/NP(=S)(c1ccccc1)c1ccccc1	6.3	96.5*	11.9	10.2	-31.6	13.5
COC(=O)C1=C(c2cccc(Cl)c2)C[C@@H]2CC[C@H]1N2C(=O)N1CCCC1	-5.2	-1.2	.	.	17.7	.
C=CCn1c(O)c(C(C)=Nc2ccc(N(C)C)cc2)c(=O)[nH]c1=O	-3.2	-6.8	-1.2	4.1	5.8	-58.2
COC(=O)C1=C(c2ccc(Cl)c(C(F)(F)F)c2)C[C@@H]2CC[C@H]1N2C(=O)N1CCC(C)CC1	-5.8	52.6	.	.	12.6	.
CC(C)(C)C(O)C(Oc1ccc(Cl)cc1)n1cncn1 (stereo unspecified)	.	7.2	2.6	59.8*	11.9	.
COC(=O)C1=C(c2ccc(F)cc2F)C[C@@H]2CC[C@H]1N2C(=O)NC1Cc2ccccc2C1	-16.3	-3.7	.	.	-16.6	.
Cn1ncc(Cl)c1C(=O)N1CCC2(CC1)OCCO2	.	-5.7	50.8*	-6.1	18.2	7.9
CC(C(=O)c1ccc(Cl)cc1Cl)n1cncn1 (stereo unspecified)	-5.1	0.7	-4.4	-9.9	-29.6	-1.5
COC(=O)C1=C(c2cccc(NC(C)=O)c2)C[C@@H]2CC[C@H]1N2C	-2.4	-6.5	.	.	28.1	.
O=S(=O)(c1ccc(Cl)cc1)N1CCCCC1c1cccnc1 (stereo unspecified)	-4.2	-3.3	9.1	71.0*	20.4	14.5
CC1=C(C(=O)O)N2C(=O)C(NC(=O)Cc3ccccc3)C2SC1 (stereo unspecified)	-5.2	-3.3	94.5*	-4.7	0.7	1.5
O=C1C2CCCN2C(c2ccccc2)N1c1ccccn1 (stereo unspecified)	-6.6	-12.2	1.8	0.9	-3.1	62.6*
COC(=O)C1=C(c2c(C)noc2C)C[C@@H]2CC[C@H]1N2C(=O)NCc1ccco1	-5.2	-11.6	.	.	33.9	.
